Myeloid diff MLP = induction of myeloid progenitor differentiation, primary screen, cell-based, flow cytometry, MLPCN library | ER-HoxA9 myeloid progenitors, lysozyme-GFP differentiation | calls only at 10 µM | actives 1% (n = 360,000) | AID 624256, 2012;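 active means normalized GFP-positive differentiation at or above the plate's own cutoff, the solvent-only control mean plus 3 SD; inconclusive means no clear call, values can overlap the other calls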;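 further: cells exposed to compound for four days before flow analysis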
T cell modulator = modulators of CD8 T cell-vesicle binding, primary screen, mouse 2C CD8+ T cells, flow cytometry; 2C CD8+ T cell-vesicle binding; hits give low values; response (vesicle binding), % at 7 µM; actives 0.068% (n = 330,000);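 active means response, share of CD8 T cells binding vesicles, and their 90th percentile fluorescence all below set limits, cut at about 80% in these data, passing the limit was not always enough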;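 further: values below 100% mean blocked vesicle binding to the CD8+ T cells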
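material = purified 2C TCR transgenic mouse naive CD8+ T cells | controls = Unloaded micro-vesicles (low), QL9 vesicles with 0.7% DMSO (high) | detection = cytometric PE anti-B7-1 and Alexa647 anti-CD8 signals after 1% paraformaldehyde fixation | incubation = binding step 1.5 h, 37 °C, antibody labelling 20 min, ice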
NR2E3 ag-1 = inhibitors of NR2E3-RetCOR corepressor binding, primary screen, NR2E3 agonist project, biochemical, TR-FRET, GST-NR2E3, biotin-RetCOR; AID 2300, 2010; actives 0.12% (n = 320,000); inhibition of corepressor binding, % at 4.78 µM; 1536-well;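 active means percent inhibition above the cutoff of mean plus 3 SD of all tested compounds, set per screening campaign, cut at about 20% in these data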;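 further: 0% = DMSO wells and 100% = biotin wells as full block of FRET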
Target sequence (Q9Y5X4 whole entry, looked up): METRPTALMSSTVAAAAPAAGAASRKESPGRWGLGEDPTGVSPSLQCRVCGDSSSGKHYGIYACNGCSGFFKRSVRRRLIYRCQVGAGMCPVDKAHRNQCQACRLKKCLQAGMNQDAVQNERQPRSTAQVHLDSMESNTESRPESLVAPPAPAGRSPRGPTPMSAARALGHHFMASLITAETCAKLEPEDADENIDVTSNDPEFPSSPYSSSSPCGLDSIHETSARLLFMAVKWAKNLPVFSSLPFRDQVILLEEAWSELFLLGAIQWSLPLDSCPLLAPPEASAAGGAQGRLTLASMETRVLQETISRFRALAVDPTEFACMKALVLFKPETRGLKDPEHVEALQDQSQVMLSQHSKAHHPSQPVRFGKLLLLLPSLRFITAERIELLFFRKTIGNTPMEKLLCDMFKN
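System: GST-tagged NR2E3 plus biotinylated RetCOR corepressor; Buffer or medium: pH 7.5 Tris-based buffer; Probe or stimulus: RetCOR corepressor, biotinylated, 7 nM; Doses: compound at 4.8 µM, single dose; Schedule: 5 h incubation at 4 °C; Technique: time-resolved FRET; Evaluation: percent inhibition of TR-FRET ratio; Replication: one well per compound, singlicate testing.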
GAA850 FXN act = FXN promoter activators, primary screen, cell-based, luciferase luminescence, HEK293 lucGAA850; HEK293 lucGAA850 FXN promoter luciferase reporter, 24 h; percent of 10 µM SAHA response; AID 540364, 2011; activation, % at 6 µM; actives 0.56% (n = 360,000);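 active means activation above the average of all compounds screened plus 3 SD, cutoff fixed separately per campaign, cut at about 7.5% in these data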;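 further: 0% = DMSO wells and 100% = 10 µM SAHA wells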
NR2E3 ag-2 = NR2E3 agonists in two-hybrid cells, primary screen, cell-based, luminescence, CHO-S, Gal4-NCOR/VP16-NR2E3. luciferase. AID 602229, 2012. actives 0.35% (n = 360,000). inhibition of corepressor binding, % at 3.98 µM. Photoreceptor-specific nuclear receptor (Homo sapiens), Q9Y5X4;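 active means inhibition above the mean of all tested compounds plus 3 SD, cut at about 70% in these data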;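 further: 0% = DMSO with NR2E3 transfected cells and 100% = cells lacking NR2E3 construct; higher means lower luciferase signal from less NR2E3 corepressor binding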
Starred values were filed as active, the others as inactive; i = inactive; ? = inconclusive; . = no result shown; + = active, no number. An excerpt weighted towards active compounds, which were near 2% of everything screened.

SMILES | Myeloid diff MLP | T cell modulator | NR2E3 ag-1 | GAA850 FXN act | NR2E3 ag-2
COc1ccc(C=NNc2nc3ccccc3s2)cc1 | i | . | . | 0.1 | -137.7
Cc1n[nH]c(C)c1N1C(=O)c2cccc3c(N4CCCCCC4)ccc(c23)C1=O | + | 316.7 | 2.7 | 0.2 | 16.6
Cc1cccc(N2CCN(C(=O)c3cn(C)c(=O)c4c3c3ccccc3n4C)CC2)c1C | i | i | 1.5 | -0.1 | -5.5
O=C1NC(=Nc2cccc(O)c2)S/C1=C\c1cccc([N+](=O)[O-])c1 | i | 438.1 | 5.4 | 0.7 | -20.1
COc1ccccc1N1CCN(C(=O)c2ccc3c(=O)n4c(nc3c2)CCCCC4)CC1 | i | 351.2 | 2.6 | -0.2 | 7.2
CCOC(=O)/C(C#N)=C\C=C1C=CN(C)C=C1 | + | 90.6 | -18.3 | 2.3 | -73.1
C=CCOc1ccccc1CN(C(=O)CCl)c1ccc2c(c1)OCO2 | + | 492.1 | -2.4 | -9.0 | -12.9
COc1ccc(C2NCCc3c2[nH]c2ccccc32)cc1COc1ccc(F)cc1 (stereo not given) | + | 423.3 | 0.3 | 0.2 | 39.1
O=c1cc(N2CCN(c3ccccc3)CC2)[nH]c(=O)n1Cc1ccc(F)cc1 | + | 470.5 | -4.2 | -0.4 | -8.6
OC(c1ccccc1)c1ncc(-c2cccc(F)c2)[nH]1 (stereo not given) | i | . | . | 5.2 | -20.9
O=C(C1CCC(CNc2nc(=S)[nH]c3ccccc23)CC1)N1CCN(c2ccccn2)CC1 (stereo not given) | + | 464.0 | -1.0 | -0.6 | -2.4
CC(=O)Nc1ccc(NS(=O)(=O)c2ccc3ccccc3c2)cc1 | + | 156.4 | -3.5 | -2.8 | 15.1
C=CCSC(=C(C#N)C#N)c1cc2c([nH]1)CCCC2 | + | 182.4 | 1.8 | -2.1 | 12.5
Cc1ccc(-c2ccccc2[C@@H]2C[C@H]3CN(C)C(=O)[C@]34CCCN24)o1 | i | 311.4 | 3.5 | 0.7 | -17.5
O=C(CCS(=O)(=O)c1ccccc1)Nc1ccc(N2CCN(Cc3ccccc3)CC2)cc1 | + | i | 4.8 | 0.6 | -39.4
CCCN(CCC)C(=O)CSc1nc2n[nH]c(C)c2c(=N)n1-c1ccc(OCC)cc1 | i | 202.5 | 1.5 | -2.4 | 19.4
CCOC(=O)[C@]12CCCC=C1N(CCc1ccc(OC)c(OC)c1)C(=O)[C@H](CC(=O)NCc1ccc(C)o1)C2 | i | . | . | . | .
COc1ccc(C(=O)Nc2cc(-c3ccccc3)nn2-c2ccccc2F)cc1 | + | 418.8 | 7.2 | 0.0 | -1.6
N#Cc1cc2c(=O)n3ccccc3nc2n(-c2ccccc2Cl)c1=O | + | 214.9 | 2.5 | -0.7 | -14.2
COc1cc(/C=c2\sc3n(c2=O)C(c2ccccc2)C(c2ccccc2)=NN=3)ccc1O (stereo not given) | + | 189.1 | 3.5 | 3.7 | -23.6
Cc1ccccc1-c1cnc(C(O)c2ccc(-c3ccccc3)cc2)[nH]1 (stereo not given) | i | . | . | 1.0 | -0.6
COc1ccc(N2CCN(Cc3nc4c(c(=O)[nH]c(=O)n4C)n3Cc3cccc(Cl)c3)CC2)cc1 | + | 214.4 | 4.8 | 0.2 | -24.5
Cc1ccc(F)c(S(=O)(=O)NC(=O)C2(C)CCN2C(=O)CCc2ccccc2)c1 (stereo not given) | i | . | . | 0.5 | -25.5
COc1ccc(-c2cc(NC=O)c3ncc(-c4cccc(C(=O)NCCN(C)C)c4)n3c2)cc1 | + | . | . | -2.4 | -11.1
O=C(COc1ccc([N+](=O)[O-])cc1)Nc1ccc2c(c1)nc1n2CCOC1 | + | 69.3 | -0.8 | 1.1 | -7.1
SMILES | Myeloid diff MLP | T cell modulator | NR2E3 ag-1 | GAA850 FXN act | NR2E3 ag-2
CC1Cc2cc(-c3csc(NC(=O)Cc4ccccc4)n3)ccc2N1S(C)(=O)=O (stereo not given) | + | 347.2 | 0.7 | -5.9 | 25.4
Cc1ccc(C(=O)CSc2nc3cccnc3n2C)cc1 | + | 429.4 | 1.7 | -1.6 | 23.3
Cc1cc(C)c(S(=O)(=O)N2CCCCC2CCNC(=O)C(=O)NC2CC2)c(C)c1 (stereo not given) | + | 384.5 | -0.5 | -7.3 | -12.7
COc1ccc(C(=O)C2CCCN(Cc3ccc4nonc4c3)C2)cc1F (stereo not given) | i | 236.6 | -1.4 | 3.5 | -1.4
Cc1cccc(OCc2nnc(SCC(=O)NC3CCCCC3)n2C)c1 | i | 303.9 | -1.2 | 2.5 | -32.3
CCCCC/C=C\C/C=C\C/C=C\CCCCC(=O)O | + | 689.5 | -1.4 | 0.5 | -33.0
CC1=C(C(=O)Nc2ccc(C)cn2)C(c2cnn(C)c2)C2=C(CCCC2=O)N1 (stereo not given) | i | 271.0 | -3.3 | -5.7 | -4.5
CCOC(=O)c1sc(NC(=O)CSc2ncn[nH]2)c(C#N)c1C | i | 14.9* | 5.4 | -1.2 | -20.4
COc1cccc(OC)c1-c1nnc(-c2cn(C)c3ccccc23)o1 | i | 32.6* | 0.9 | -1.2 | -16.5
COc1ccc(-n2cc3c(-c4cccc(Br)c4)nnc(C)c3n2)cc1 | + | 170.2 | -0.8 | 3.0 | -17.4
CCCc1nc(SCC(=O)N2CCCCCC2)c2c(=O)n(C)c(=O)n(C)c2n1 | . | 429.8 | 1.9 | . | .
CC(C)c1ccc(N(C)C(=O)Cc2c(C(=O)O)n(C)c3ccccc23)cc1 | + | 109.6 | 0.9 | 1.2 | 8.5
CCOC(=O)C1CCN(S(=O)(=O)c2cccc(-c3cn4cc(C)ccc4n3)c2)CC1 | i | 198.0 | 2.2 | -0.7 | 8.1
CCCCN(C=O)c1c(CC)nc2ccc(C(=O)NCCCN3CCCC3=O)cn12 | i | . | . | 0.1 | -11.3
COc1cccc(Nc2nc(-c3sc(NC(=O)CC(C)C)nc3C)cs2)c1 | i | 153.7 | -1.7 | -0.5 | 6.3
O=C(CSC1=NC2(CCCCC2)N=C1c1ccccc1)Nc1ccc2c(c1)OCCO2 | + | 198.8 | 2.9 | -1.6 | -23.4
COc1cc(S(=O)(=O)n2cnc3ccccc32)ccc1Br | i | 809.8 | 2.2 | 0.7 | -0.4
CC(C)(C)OC(=O)[C@H](CCCCN)NC(=O)c1[nH]cnc1C(=O)N[C@@H](Cc1ccccc1)C(=O)OCc1ccccc1 | + | 374.4 | . | -0.2 | -8.9
CC(C)(C)c1ccc(C(=O)O[C@H]2[C@H](Cc3ccccc3)NS(=O)(=O)[C@H]3C[C@@H]4C=C[C@]23O4)cc1 | i | 539.7 | 1.1 | 2.0 | 16.0
CCOC(=O)c1cocc1C(=O)O | i | . | . | -0.7 | 23.0
C[C@H](CO)N1C[C@H](C)[C@H](CN(C)Cc2ccncc2)Oc2ncc(C#CC3CC3)cc2C1=O | i | . | . | -0.6 | -19.7
CC(C)CC(c1nnnn1C1CCCCC1)N1CCN(C(=O)c2ccco2)CC1 (stereo not given) | ? | 225.6 | -1.0 | 0.9 | -2.5
O=c1ccc(S(=O)(=O)N2CCCC2)c[nH]1 | i | 166.1 | . | 3.8 | 7.6
CCOC(=O)/C(C#N)=C\c1ccc(N2CCN(C/C=C/c3ccccc3)CC2)cc1 | + | 428.5 | 2.4 | 0.4 | 1.2

Screens (PubChem)
